From PubChem
The list is not random: actives were taken first. Their share in the collection is about 0.68%.
TNAP act hi DEA: TNAP activators at high phosphate acceptor level, primary screen, biochemical, luminescence, uHTS; Alkaline phosphatase, tissue-nonspecific isozyme (Homo sapiens), P05186; purified TNAP, CDP-star luminescence, 1 M DEA, 30 min; active compounds read high; 0 = EDTA background, 1 = DMSO-only activity; activation factor at 20 µM; 200,000 tested, under 10 active;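 active means activation factor at least 2 at 20 µM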
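Control set: EDTA negative control, DMSO positive control / Assay system: human TNAP / Quantity: TNAP 1/800 final / Evaluation: TNAP activation factor scaled between EDTA and DMSO control wells / Measured by: luminescent substrate turnover signal / Compound dosing: one dose, 20 µM / Times: 30 min enzyme reaction at room temperature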
HMGR II inh: inhibitors of E. faecalis class II HMGR, primary screen, biochemical, Enterococcus faecalis | 190,000 compounds, 0.41% hits | AID 1066, 2008 | HMG-CoA reductase (Enterococcus faecalis, mvaE) | purified E. faecalis HMGR, NADPH absorbance 340 nm kinetic | inhibition, % at 10 µM;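 active means inhibition above a set limit, the median over all tested compounds plus 3 SD, cut at about 9.5% in these data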;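 further: enzyme runs in reverse so mevalonate oxidation gives rising NADPH absorbance; 0% = complete reaction with DMSO and 100% = background rate lacking mevalonate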
TNAP inh no acc: human TNAP enzyme inhibitors, primary screen, biochemical, luminescent, no phosphate acceptor, uHTS | Alkaline phosphatase, tissue-nonspecific isozyme (Homo sapiens), P05186 | purified TNAP, CDP-star luminescence, 30 min | inhibition, % at 20 µM | 200,000 compounds, 0.26% hits | AID 1012, 2008;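 active means tissue-nonspecific alkaline phosphatase inhibition above about 50% at 20 µM in the single-dose screen, limit read from the data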;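 further: 0% = DMSO negative control and 100% = EDTA positive control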
Furin inhibitor: human furin inhibitors, primary screen, biochemical, fluorescence intensity; P09958; purified furin, fluorogenic substrate cleavage; inhibition, % at 20 µM or 30 µM; 220,000 compounds, 0.061% hits; AID 463115, 2010; in the data active means inhibition above about 25%
Target sequence (P09958 108-714 limits assumed): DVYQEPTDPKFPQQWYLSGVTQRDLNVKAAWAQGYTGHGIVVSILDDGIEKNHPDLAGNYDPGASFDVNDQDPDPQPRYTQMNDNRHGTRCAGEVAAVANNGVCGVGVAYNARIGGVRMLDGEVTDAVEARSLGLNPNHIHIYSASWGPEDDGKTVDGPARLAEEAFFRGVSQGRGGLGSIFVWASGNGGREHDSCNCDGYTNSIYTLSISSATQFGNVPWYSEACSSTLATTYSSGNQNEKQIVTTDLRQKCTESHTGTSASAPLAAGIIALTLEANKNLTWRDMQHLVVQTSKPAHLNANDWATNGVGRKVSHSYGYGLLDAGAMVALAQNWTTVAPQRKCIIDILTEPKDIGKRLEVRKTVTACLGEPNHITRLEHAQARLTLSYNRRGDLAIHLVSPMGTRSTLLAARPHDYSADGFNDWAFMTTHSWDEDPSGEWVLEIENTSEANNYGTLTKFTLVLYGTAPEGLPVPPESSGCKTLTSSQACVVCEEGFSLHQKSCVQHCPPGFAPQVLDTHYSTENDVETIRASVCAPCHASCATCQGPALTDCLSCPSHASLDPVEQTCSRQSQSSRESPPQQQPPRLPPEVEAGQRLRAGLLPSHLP
TNAP inh hi DEA: human TNAP enzyme inhibitors, primary screen, biochemical, luminescent, high phosphate acceptor level, uHTS; AID 1135, 2008; inhibition, % at 20 µM; purified TNAP, CDP-star luminescence, 1 M DEA; 200,000 compounds, 0.03% hits;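 active means over 50% inhibition of tissue-nonspecific alkaline phosphatase at 20 µM in the single-dose screen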;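 further: plate controls were DMSO wells for no effect and EDTA-quenched wells as full inhibition for full effect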
Pf gamet viab: late stage P. falciparum gametocyte viability inhibitors, primary screen, ATP luminescence, HTS; 150,000 compounds, 0.065% hits; P. falciparum stage V gametocytes, 24 h; inhibition, % at 10.9 µM;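 active means inhibition above the mean plus 3 SD of compounds within the control limits, set per campaign, cut at about 38% in these data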;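 further: 0% = DMSO wells and 100% = medium only without gametocytes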
* = called active by the depositor; x = no result shown.

SMILES | TNAP act hi DEA | HMGR II inh | TNAP inh no acc | Furin inhibitor | TNAP inh hi DEA | Pf gamet viab
Cc1ccc(NC(=S)NCc2ccccc2)cc1S(=O)(=O)N1CCCCC1 | 1.1 | -3.2 | -95.2 | -17.3 | -13.4 | -11.2
CCn1c(CSc2nc3ccccc3s2)nnc1SCC(=O)c1ccc(Cl)cc1 | 1 | -6.2 | -10.3 | -4.3 | -3.0 | -36.1
FC(F)(F)c1cnc2c(-c3ccccc3)n[nH]c2c1 | 1 | -6.2 | 81.3* | -31.8 | 3.8 | 0.8
O=C(CSc1nc(-c2ccc(F)cc2)nc2c1Cc1ccccc1O2)Nc1ccc(C(=O)O)cc1 | 1.1 | 1.3 | -25.3 | -23.5 | -9.2 | -0.9
COc1ccc(NC(=O)CSc2nncs2)cc1S(N)(=O)=O | x | x | x | -10.0 | x | -5.3
CC(C)(C)c1cc(C(=O)N/N=C/c2ccco2)n[nH]1 | 1 | -3.4 | 4.5 | -1.5 | 2.1 | x
O=C(Cc1n[nH]c(=O)c2ccccc12)NCc1ccccn1 | 1 | 10.4* | -10.8 | -13.4 | -3.0 | -22.9
Cc1nn(-c2ccccc2)c(N2CCCCC2)c1/C=N/O | 1.1 | -0.8 | -4.2 | -8.0 | -7.4 | 14.4
CN1CC2=Cc3ccccc3OC23Oc2ccccc2C=C3C1 | 1 | 3.6 | -9.2 | -28.5 | -3.1 | 8.8
COc1ccc(S(=O)(=O)N2CCCCC2)cc1NC(=O)CSc1ncnc2ccccc12 | 1 | -5.2 | -6.5 | -5.1 | -1.9 | x
Oc1ccc(N=Nc2n[nH]c(-c3ccccc3)n2)cc1 | 0.7 | -7.9 | 74.4* | 2.0 | 31.4 | -59.0
CCCCN1C(=O)/C(=C/C=C2\SCCN2C)SC1=S | 0.5 | -6.9 | 43.0 | -7.3 | 52.0* | 3.0
O=C(NNC(=O)C(O)(c1ccccc1)c1ccccc1)C1CC1 | 1 | 11.1* | -57.9 | -25.4 | -3.4 | x
COc1cc(CC(NC(C)=O)C(=O)NC2CCN(C(=O)C3CC3)CC2)cc(OC)c1 (centres undefined) | 1 | 9.6* | -6.7 | -14.6 | -3.6 | 7.7
COc1cc(NC(=O)c2ccccc2Cl)c(OC)cc1NC(=O)CN1CCOCC1 | 1 | -2.7 | -12.1 | -5.1 | -4.4 | x
O=C(c1ccc2c(Cl)c3c(nc2c1)CCCC3)N1CCC(N2CCCCC2)CC1 | 1 | 11.3* | -1.0 | -12.8 | -1.8 | x
COc1ccc(-c2cc(C(=O)c3c(N)n(C)c(=O)n(C)c3=O)c3ccccc3n2)cc1OC | 1 | -3.9 | -3.3 | -2.6 | -4.5 | 17.8
CCOc1ccccc1N1CC(C(=O)Nc2ccc3c(c2)OCCO3)CC1=O (centres undefined) | 1 | 11.6* | -12.0 | -5.0 | -1.2 | 8.2
NS(=O)(=O)c1ccc(NC(=O)COC(=O)C2CC(=O)N(Cc3ccccc3)C2)cc1 (centres undefined) | 1 | 10.6* | -17.0 | -22.6 | -4.7 | 6.2
CC(=O)Nc1ccc(S(=O)(=O)Nc2nc3ccccc3nc2Nc2ccc(O)cc2)cc1 | x | x | x | -6.0 | x | 10.2
N#CCC(=O)Nn1c(=S)[nH]c2ccccc2c1=O | 1 | -8.7 | -8.1 | -22.8 | -4.5 | 19.2
CCOC(=O)N/N=C\c1ccc([N+](=O)[O-])s1 | 1 | 11.0* | -5.3 | -23.4 | 4.7 | x
COCCCn1c(SCC(=O)Nc2sc3c(c2C#N)CCCC3)nnc1-c1ccncc1 | 0.4 | -5.0 | 26.8 | 4.1 | 55.2* | x
CCN1C(=O)C(CC(=O)Nc2c(C)cccc2C)Nc2cc(S(=O)(=O)N(C)C)ccc21 (centres undefined) | 1 | 2.7 | -7.7 | -17.2 | -3.9 | 0.1
CCS(=O)(=O)n1nc(-c2ccc(Cl)cc2)nc1SC | 1 | -2.2 | 61.4* | -25.1 | 0.3 | x
Cc1ccc(S(=O)(=O)N/N=C/c2ccc(O)c(O)c2)cc1[N+](=O)[O-] | 1 | -2.3 | 67.1* | -23.5 | 1.8 | x
Oc1ccc(N=Nc2ccc(Br)cc2)c(O)c1 | x | x | x | -3.4 | x | x
COc1ccc(OC)c(N=CC2=C(O)CC(C)(C)CC2=O)c1 | 1.1 | -6.2 | -8.5 | -2.6 | -10.5 | x
